Source: ChEMBL document CHEMBL3297648, “Diterpenoids from the Chinese liverwort Heteroscyphus tener and their antiproliferative effects” (J Nat Prod, 2014)
Activity calls are given as the source filed them. The calls are words filed in the database; no cut-off is given here.

Assays:
[1] = molecular target: Breast cancer type 1 susceptibility protein (Homo sapiens) (UniProt P38398); assay: Inactivation of BRCA1 in human DU145 cells assessed as decline in BRCA1 phosphorylation at Ser1524 at 20 uM by western blot analysis; assay type: cell-based; conditions: DU-145
In short: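 Cells treated at 20 μM for various times, lysed in RIPA buffer with protease/phosphatase inhibitors, protein quantified by BCA. Equal protein run on 12% SDS-PAGE, transferred to nitrocellulose, blocked 1 h in 5% milk/TBST, primary antibodies overnight at 4 °C, secondary 1:2000 for 45 min, ECL detection on film. GAPDH used as loading control.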

[2] = Cell cycle arrest in human PC3 cells assessed as accumulation at G2/M phase at 10 uM after 24 hrs by propidium iodide staining based flow cytometry (reference value: 10.43%); assay type: functional; conditions: PC-3
[3] = Cell cycle arrest in human PC3 cells assessed as accumulation at S phase at 20 uM after 24 hrs by propidium iodide staining based flow cytometry (reference value: 22.07%); assay type: functional; conditions: PC-3
[4] = Decrease in cyclin E protein expression in human DU145 cells by western blot analysis; assay type: functional, cell-based; conditions: DU-145, TDE = time-dependent effect
In short: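 Western blot of cyclin D1, cyclin E, Cdk4 and p21 in PC3 and DU145 lysates. Lysis in RIPA buffer plus protease inhibitors, BCA quantification, 12% SDS-PAGE, nitrocellulose transfer, milk block, primaries overnight at 4 °C, secondary 1:2000 for 45 min, ECL read-out. GAPDH served as loading control.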

PC-3 = assay: Induction of apoptosis in human PC3 cells assessed as necrotic cells at 20 uM after 4 hrs by Annexin V-FITC/propidium iodide staining based flow cytometry (reference value: 0.98%); assay type: functional
In short: (§1)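 Cells seeded in 6-well plates for 24 h, then given 20 μM for the stated times. Cells were trypsinized, PBS-washed, stained with annexin V-FITC/PI, and analysed immediately by flow cytometry. Means ± SD of three independent experiments; Student's t test against untreated control.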

DU-145 [5] = assay: Induction of apoptosis in human DU145 cells assessed as early apoptotic cells at 20 uM after 8 hrs by Annexin V-FITC/propidium iodide staining based flow cytometry (reference value: 1.60%); assay type: functional; in short: as §1
DU-145 [6] = assay: Induction of apoptosis in human DU145 cells assessed as early apoptotic cells at 20 uM after 12 hrs by Annexin V-FITC/propidium iodide staining based flow cytometry (reference value: 1.60%); assay type: functional; in short: as §1
DU-145 [7] = assay: Induction of apoptosis in human DU145 cells assessed as late apoptotic cells at 20 uM after 24 hrs by Annexin V-FITC/propidium iodide staining based flow cytometry (reference value: 1.53%); assay type: functional; in short: as §1

Chain of Breast cancer type 1 susceptibility protein (Homo sapiens) (P38398 whole entry, looked up): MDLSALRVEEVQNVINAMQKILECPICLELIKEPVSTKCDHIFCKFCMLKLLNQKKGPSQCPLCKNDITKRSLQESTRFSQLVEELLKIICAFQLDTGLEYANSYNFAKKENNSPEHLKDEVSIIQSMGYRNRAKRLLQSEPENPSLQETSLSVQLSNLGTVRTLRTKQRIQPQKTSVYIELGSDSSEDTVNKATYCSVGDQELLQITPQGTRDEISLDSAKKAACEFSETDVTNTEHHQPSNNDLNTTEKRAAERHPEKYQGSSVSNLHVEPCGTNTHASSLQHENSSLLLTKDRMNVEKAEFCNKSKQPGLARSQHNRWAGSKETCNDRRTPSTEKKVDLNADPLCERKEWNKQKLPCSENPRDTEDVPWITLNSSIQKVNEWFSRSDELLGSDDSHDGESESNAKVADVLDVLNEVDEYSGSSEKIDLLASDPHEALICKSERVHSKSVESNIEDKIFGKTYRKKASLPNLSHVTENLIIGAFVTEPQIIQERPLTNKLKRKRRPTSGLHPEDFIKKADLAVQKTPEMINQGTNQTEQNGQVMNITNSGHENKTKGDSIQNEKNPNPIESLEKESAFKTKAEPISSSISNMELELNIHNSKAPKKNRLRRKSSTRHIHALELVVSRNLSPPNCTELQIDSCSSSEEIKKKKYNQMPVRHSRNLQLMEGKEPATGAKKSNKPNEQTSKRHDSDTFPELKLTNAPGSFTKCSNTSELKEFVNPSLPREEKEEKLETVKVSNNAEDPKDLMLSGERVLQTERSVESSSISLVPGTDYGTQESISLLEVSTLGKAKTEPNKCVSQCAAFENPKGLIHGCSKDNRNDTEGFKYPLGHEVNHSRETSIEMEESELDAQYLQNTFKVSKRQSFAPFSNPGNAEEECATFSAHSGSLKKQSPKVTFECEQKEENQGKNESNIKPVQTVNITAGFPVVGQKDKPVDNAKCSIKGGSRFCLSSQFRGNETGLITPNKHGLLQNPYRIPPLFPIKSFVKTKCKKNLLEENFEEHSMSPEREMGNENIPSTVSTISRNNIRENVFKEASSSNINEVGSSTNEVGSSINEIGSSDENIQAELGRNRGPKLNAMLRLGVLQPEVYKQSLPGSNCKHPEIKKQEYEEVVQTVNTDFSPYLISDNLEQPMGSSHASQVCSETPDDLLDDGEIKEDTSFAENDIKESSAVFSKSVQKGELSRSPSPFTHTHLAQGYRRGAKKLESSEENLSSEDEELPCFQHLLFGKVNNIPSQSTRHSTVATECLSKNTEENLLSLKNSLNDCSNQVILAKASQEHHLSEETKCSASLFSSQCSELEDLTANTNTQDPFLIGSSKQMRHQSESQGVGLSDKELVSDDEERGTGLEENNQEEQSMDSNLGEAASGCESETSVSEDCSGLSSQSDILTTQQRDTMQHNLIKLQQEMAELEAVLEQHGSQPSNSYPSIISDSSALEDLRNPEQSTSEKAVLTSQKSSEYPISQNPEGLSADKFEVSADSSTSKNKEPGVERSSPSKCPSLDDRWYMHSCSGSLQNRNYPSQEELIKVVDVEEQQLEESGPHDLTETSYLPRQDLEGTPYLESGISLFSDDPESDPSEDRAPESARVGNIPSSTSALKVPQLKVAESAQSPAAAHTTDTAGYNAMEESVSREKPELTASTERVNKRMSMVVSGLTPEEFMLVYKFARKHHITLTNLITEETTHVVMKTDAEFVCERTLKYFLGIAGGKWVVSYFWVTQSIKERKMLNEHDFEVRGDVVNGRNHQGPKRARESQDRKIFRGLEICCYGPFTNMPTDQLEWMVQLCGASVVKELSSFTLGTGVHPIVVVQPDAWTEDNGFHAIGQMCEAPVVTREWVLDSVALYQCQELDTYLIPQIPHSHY

inhibition [1]: Active
Compound: C=C[C@@](C)(O)CC[C@@H]1C(C)=CC[C@@H]2C(C)(C)CCC[C@@]12C
Activity [2]: 11.1% | Activity [3]: 4.24% | inhibition [4]: tde | Activity (PC-3): 2.75% | Activity (DU-145 [5]): 4.56% | Activity (DU-145 [6]): 6.55% | Activity (DU-145 [7]): 15.33%
